Active and inactive are the calls of the source. The rule behind the calls is not given here.
Assays:
mTOR/FKBP12A/FKBP12B = mTOR/FKBP12A/FKBP12B (Homo sapiens, UniProt P42345+P62942+P68106); assay: Inhibition of full length recombinant human mTOR/FKBP12; assay type: protein-complex assay
[1] = target: Phosphatidylinositol 4,5-bisphosphate 3-kinase catalytic subunit gamma isoform (Homo sapiens) (UniProt P48736); assay: Inhibition of full length recombinant human PI3K p120gamma at 1 uM relative to control
Sequence of Phosphatidylinositol 4,5-bisphosphate 3-kinase catalytic subunit gamma isoform (Homo sapiens) (P48736 whole entry, looked up, canonical isoform): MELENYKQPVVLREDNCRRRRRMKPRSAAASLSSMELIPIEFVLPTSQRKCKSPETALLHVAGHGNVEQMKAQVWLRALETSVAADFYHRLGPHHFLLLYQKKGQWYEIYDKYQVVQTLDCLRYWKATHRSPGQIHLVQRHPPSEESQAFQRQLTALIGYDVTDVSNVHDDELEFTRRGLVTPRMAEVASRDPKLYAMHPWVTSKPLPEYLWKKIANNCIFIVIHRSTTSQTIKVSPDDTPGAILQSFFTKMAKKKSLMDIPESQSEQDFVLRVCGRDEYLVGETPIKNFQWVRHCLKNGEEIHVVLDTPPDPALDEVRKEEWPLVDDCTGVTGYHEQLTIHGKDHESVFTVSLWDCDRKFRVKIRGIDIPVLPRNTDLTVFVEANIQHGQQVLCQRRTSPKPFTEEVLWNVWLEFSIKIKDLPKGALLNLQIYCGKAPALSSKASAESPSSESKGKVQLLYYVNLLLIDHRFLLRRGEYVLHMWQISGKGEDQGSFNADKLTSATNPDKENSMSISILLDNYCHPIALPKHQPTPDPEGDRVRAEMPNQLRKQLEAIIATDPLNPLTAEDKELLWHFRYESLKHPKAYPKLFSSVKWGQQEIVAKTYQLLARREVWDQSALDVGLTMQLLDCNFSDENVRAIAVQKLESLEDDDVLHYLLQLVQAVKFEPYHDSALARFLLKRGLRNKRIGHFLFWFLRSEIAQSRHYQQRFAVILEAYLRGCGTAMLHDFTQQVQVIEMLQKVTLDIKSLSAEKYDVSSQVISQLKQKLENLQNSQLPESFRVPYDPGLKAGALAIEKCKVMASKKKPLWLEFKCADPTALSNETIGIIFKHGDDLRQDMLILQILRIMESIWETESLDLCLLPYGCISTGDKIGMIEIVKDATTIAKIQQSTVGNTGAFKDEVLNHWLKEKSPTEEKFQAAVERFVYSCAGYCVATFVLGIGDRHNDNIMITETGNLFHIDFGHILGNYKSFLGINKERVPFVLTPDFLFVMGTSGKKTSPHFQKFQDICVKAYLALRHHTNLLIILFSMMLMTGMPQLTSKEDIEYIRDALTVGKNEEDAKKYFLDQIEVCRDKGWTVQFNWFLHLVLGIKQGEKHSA
How it was run: (§1)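 Eurofins KinaseProfiler panel with compound at a single 1 μM concentration. ATP at the Km of each kinase. Result is % inhibition, mean of two independent experiments.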

[2] = target: PI3-kinase p110-delta/p85-alpha (Homo sapiens) (UniProt P27986+O00329); assay: Inhibition of full length recombinant human PI3K p110delta/p85alpha at 1 uM relative to control; assay type: protein-complex assay; how it was run: as §1
[3] = target: PI3K p110 alpha/p85 alpha (Mus musculus) (UniProt P26450+P42337); assay: Inhibition of full length recombinant mouse PI3K p110alpha/p85alpha at 1 uM relative to control; assay type: protein-complex assay; how it was run: as §1
Mus musculus [4] = organism: Mus musculus; assay: Inhibition of full length recombinant mouse PI3K p85alpha/p110alpha E545K mutant at 1 uM relative to control; how it was run: as §1
Mus musculus [5] = organism: Mus musculus; assay: Inhibition of full length recombinant mouse p85alpha/PI3K p110alpha H1047R mutant at 1 uM relative to control; how it was run: as §1
[6] = tested on: PI3-kinase p110-alpha/p85-alpha (Homo sapiens), P27986+P42336 [E542K]; assay: Inhibition of full length recombinant human p85alpha/PI3K p110alpha E542K mutant at 1 uM relative to control; how it was run: as §1
T47D [7] = assay: Cell cycle arrest in human T47D cells assessed as decrease in S-phase at 0.25 to 0.5 uM after 24 hrs by propidium iodide-staining based flow cytometric analysis; assay type: functional
How it was run: (§2)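 Cells were seeded at 5 × 10^5 cells/mL. At 24 h after plating they were treated with increasing concentrations for 24 h, washed in PBS, and fixed in ice-cold 70% ethanol for at least 24 h. They were stained with propidium iodide plus RNase A for 30 min at 37 °C and analysed by flow cytometry for phase distribution.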

MCF7 = assay: Cell cycle arrest in human MCF7 cells assessed as accumulation at G0/G1 phase at 0.25 to 0.5 uM after 24 hrs by propidium iodide-staining based flow cytometric analysis; assay type: functional; how it was run: as §2
SiHa = assay: Induction of autophagy in human SiHa cells assessed as increase in LC3-2 level at 0.5 to 1 uM after 48 hrs by Western blot analysis; assay type: functional, cell-based
How it was run: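 Cells treated with test agents at several concentrations for 2 days (48 h). LC3B-II detected by Western blot on lysates, with β-actin as internal control. Membranes blocked in 5% skim milk, primary antibodies at 4 °C overnight, peroxidase-conjugated anti-mouse or anti-rabbit IgG secondary, ECL detection.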

HeLa = assay: Induction of autophagy in human HeLa cells assessed as increase in LC3-2 level at 1 to 2 uM after 48 hrs by Western blot analysis; assay type: functional, cell-based
How it was run: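 Cells were treated for 48 h (2 days) with varying concentrations. Whole-cell lysates were immunoblotted for LC3B-II with β-actin as the internal control. Membranes were blocked in 5% skim milk, incubated with primary antibody overnight at 4 °C, then with peroxidase-conjugated secondary, and developed by ECL.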

T47D [8] = assay: Induction of autophagy in human T47D cells assessed as increase in LC3-2 puncta level at 0.25 to 0.5 uM after 48 hrs by immunofluorescence staining based microscopic analysis; assay type: functional, cell-based
How it was run: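 Cells seeded on glass coverslips in complete 1640 or DMEM and incubated with inhibitors at different concentrations for 48 h. Fixed in 4% paraformaldehyde, permeabilized with 0.15% Triton X-100, blocked in 4% BSA/PBS for 1 h at room temperature. Anti-LC3B (1:200) overnight, then FITC-conjugated secondary, DAPI nuclear stain. LC3B-II puncta viewed by fluorescence microscopy.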

Homo sapiens [9] = organism: Homo sapiens; assay: Inhibition of mTORC1 in human SiHa cells assessed as reduction in 4E-BP1 phosphorylation at Thr37/46 residues at 0.25 to 0.5 uM by Western blot analysis; assay type: cell-based
How it was run: (§3)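 Cells treated with the indicated concentrations, then whole-cell lysates immunoblotted. mTORC1 activity read as S6 and 4E-BP1 phosphorylation; mTORC2 activity read as AKT Ser473 phosphorylation. Blocking in 5% skim milk, primary antibodies at 4 °C overnight, peroxidase-conjugated secondary, ECL detection.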

Homo sapiens [10] = organism: Homo sapiens; assay: Inhibition of mTORC1 in human T47D cells assessed as reduction in 4E-BP1 phosphorylation at Ser65 residues at 0.25 to 0.5 uM by Western blot analysis; assay type: cell-based; how it was run: as §3
Homo sapiens [11] = organism: Homo sapiens; assay: Inhibition of mTORC1 in human MCF7 cells assessed as reduction in 4E-BP1 phosphorylation at Ser65 residues at 0.25 to 0.5 uM by Western blot analysis; assay type: cell-based; how it was run: as §3
Homo sapiens [12] = organism: Homo sapiens; assay: Inhibition of mTORC1 in human MCF7 cells assessed as reduction in S6 phosphorylation at Ser 240/244 residues at 0.25 to 0.5 uM by Western blot analysis; assay type: cell-based; how it was run: as §3
Homo sapiens [13] = organism: Homo sapiens; assay: Inhibition of mTORC2 in human MCF7 cells assessed as reduction in AKT phosphorylation at Ser473 residues at 0.25 to 0.5 uM by Western blot analysis; assay type: cell-based; how it was run: as §3
T47D [14] = assay: Antitumor activity against human T47D cells xenografted in BALB/c nude mouse assessed as decrease in tumor growth administered via oral gavage after 3 weeks; assay type: functional, cell-based
Mus musculus [15] = assay: Down regulation of 4E-BP1 phosphorylation at Thr37/46 residues in human T47D cells xenografted in BALB/c nude mouse administered via oral gavage after 3 weeks by hematoxylin and eosine staining based light microscopic assay; assay type: functional, cell-based
How it was run: (§4)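 Tumours from the oral 3-week T-47D xenograft study were formalin-fixed, paraffin-embedded and cut into 5 μm sections. Sections were deparaffinized, rehydrated and incubated overnight at 4 °C with phospho-specific primary antibody at 1:100. Biotin secondary was applied for 1 h at room temperature, then ABC-peroxidase/DAB with hematoxylin counterstain. Sections were viewed by light microscopy.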

Mus musculus [16] = assay: Down regulation of S6 phosphorylation at Ser240/244 residues in human T47D cells xenografted in BALB/c nude mouse administered via oral gavage after 3 weeks by hematoxylin and eosine staining based light microscopic assay; assay type: functional, cell-based; how it was run: as §4
[17] = Cmax in Sprague-Dawley rat at 20 mg/kg, iv administered as single dose by HPLC analysis; assay type: ADME, organism-based; design: dose 20 mg/kg, route intravenous; details: in vivo
How it was run: (§5)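 Rats fasted overnight, then given one 20 mg/kg dose either iv or po. Blood was collected and centrifuged at once to obtain plasma. Plasma drug levels were measured by HPLC, and PK parameters were derived from the concentration-time data.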

[18] = MRT (0 to infinity) in Sprague-Dawley rat at 20 mg/kg, iv administered as single dose by HPLC analysis; assay type: ADME, organism-based; details: in vivo
How it was run: (§6)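 Rats fasted overnight, then given a single 20 mg/kg dose either iv or po. Blood collected and centrifuged immediately to obtain plasma. Plasma drug levels measured by HPLC, and pharmacokinetic parameters derived from both routes.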

[19] = MRT (0 to infinity) in Sprague-Dawley rat at 20 mg/kg, po administered as single dose by HPLC analysis; assay type: ADME, organism-based; details: in vivo; how it was run: as §6
[20] = Clearance in Sprague-Dawley rat at 20 mg/kg, po administered as single dose by HPLC analysis; assay type: ADME, organism-based; details: in vivo; how it was run: as §5

Sequence of mTOR/FKBP12A/FKBP12B (P62942 2-108 limits assumed, other chains not shown): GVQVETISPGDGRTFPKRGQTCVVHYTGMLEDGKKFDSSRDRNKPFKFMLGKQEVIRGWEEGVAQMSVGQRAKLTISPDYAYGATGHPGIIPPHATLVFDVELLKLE
Sequence of mTOR/FKBP12A/FKBP12B (P68106 whole entry, other chains not shown, canonical isoform): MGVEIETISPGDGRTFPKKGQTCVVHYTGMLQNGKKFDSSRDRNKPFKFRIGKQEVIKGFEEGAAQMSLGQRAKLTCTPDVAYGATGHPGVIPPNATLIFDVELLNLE

## N#CCN1CCC(n2c(=O)cnc3cnc4ccc(-c5ccc(N)nc5)cc4c32)CC1
mTOR/FKBP12A/FKBP12B
  IC50: 8 nM
[1]
  inhibition: 4%
[2]
  inhibition: 9%
[3]
  inhibition: 17%
Mus musculus [4]
  inhibition: 9%
Mus musculus [5]
  inhibition: 7%
[6]
  inhibition: 11%
T47D [7]
  Activity: Active
MCF7
  Activity: Active
SiHa
  Activity: Active
HeLa
  Activity: Active
T47D [8]
  Activity: Active
Homo sapiens [9]
  inhibition: Active
Homo sapiens [10]
  inhibition: Active
Homo sapiens [11]
  inhibition: Active
Homo sapiens [12]
  inhibition: Active
Homo sapiens [13]
  inhibition: Active
T47D [14]
  TGI: Dose-dependent effect
Mus musculus [15]
  Activity: Dose-dependent effect
Mus musculus [16]
  Activity: Dose-dependent effect
[17]
  Cmax: 4470 ng/mL
[18]
  MRT inf: 11.6 h
[19]
  MRT inf: 16.3 h
[20]
  CL/F: 58.5 mL/min/kg

— ChEMBL document CHEMBL4020823, “Highly Selective, Potent, and Oral mTOR Inhibitor for Treatment of Cancer as Autophagy Inducer” (J Med Chem, 2018)
